Assay [1] has as its system L1210. As to the kind of experiment: Antitumor activity against mouse L1210 cells allografted in BDF1 mouse assessed as survival at 200 mg/kg, ip administered as single dose measured on day 30 relative to vehicle-treated control. Format: functional, organism-based. Further details: dose 200 mg/kg. Put shortly:
(§1)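 Leukemic L1210 cells were introduced into mice. Each compound was then given as a single intraperitoneal injection 24 h later. Activity is expressed as % increase in life span (ILS), with the count of 30-day survivors per group. Doses tested were 100, 200, 500 and 1000 mg/kg.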

For another assay, the system named is Herpesviridae sp. As to the kind of experiment: Antiviral activity against Herpes Simplex virus HF infected in African green monkey BGM cells assessed as plaque reduction measured on day 5 by disk diffusion assay. Format: functional. The conditions noted are these: 120 h, read-out: ED50 (the source's name). A general note: In agar diffusion tests the substance spreads into inoculated agar from a disc or well.

In the next assay the test system is HeLa. Put plainly: Cytotoxicity against human HeLa cells after 48 hrs by Coulter counter analysis. Format: functional. The conditions noted are these: read-out: ED50 (the source's name).
A further assay concerns Vaccinia virus. Put plainly: Antiviral activity against Vaccinia virus IHD infected in African green monkey BGM cells assessed as plaque reduction measured on day 5 by disk diffusion assay. The conditions noted are these: Orthopoxvirus vaccinia, 120 h, read-out: ED50 (the source's name). Format: functional.
Assay [2] has as its system L1210. As to the kind of experiment: Antitumor activity against mouse L1210 cells allografted in BDF1 mouse assessed as increase in life span at 200 mg/kg, ip administered as single dose relative to vehicle-treated control. Format: functional. The settings on record: route intraperitoneal. Put shortly: (§2)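 Single intraperitoneal injection given 24 h after the leukemic cells were introduced, at 100, 200, 500 or 1000 mg/kg. Read-out is % increase in life span (ILS), with the count of 30-day survivors per group recorded (group sizes 7–8 mice).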

Assay [3] deals with L1210. As to the kind of experiment: Antitumor activity against mouse L1210 cells allografted in BDF1 mouse assessed as increase in life span at 1000 mg/kg, ip administered as single dose relative to vehicle-treated control. Format: functional. The settings on record: route intraperitoneal. Put shortly:
as §2

Assay [4] relates to L1210. Put plainly: Antitumor activity against mouse L1210 cells allografted in BDF1 mouse assessed as increase in life span at 100 mg/kg, ip administered as single dose relative to vehicle-treated control. The format is functional. The conditions noted are these: route intraperitoneal. Put shortly:
as §2

Assay [5] relates to L1210. Put plainly: Antitumor activity against mouse L1210 cells allografted in BDF1 mouse assessed as survival at 100 mg/kg, ip administered as single dose measured on day 30 relative to vehicle-treated control. Format: functional, organism-based. Further details: dose 100 mg/kg. Put shortly: as §1
In assay [6] the test system is L1210. As to the kind of experiment: Antitumor activity against mouse L1210 cells allografted in BDF1 mouse assessed as increase in life span at 500 mg/kg, ip administered as single dose relative to vehicle-treated control. The format is functional. The settings on record: route intraperitoneal. Put shortly: as §2
In assay [7] the test system is L1210. Put plainly: Antitumor activity against mouse L1210 cells allografted in BDF1 mouse assessed as survival at 1000 mg/kg, ip administered as single dose measured on day 30 relative to vehicle-treated control. Further details: dose 1000 mg/kg. Format: functional, organism-based. Put shortly: as §1

Structures are written as SMILES. ≈ marks a conversion by molar mass, not a printed value. Calls of active or inactive are those of the source. The rule behind the calls is not given here. A value given as a limit tells only on which side of the number the result lay.

For `CCCCCCCC/C=C\CCCCCCCC(=O)O[C@H]1[C@H](O)[C@H](n2ccc(N)nc2=O)O[C@@H]1CO`, the outcome in the assay with L1210 [1] was inactive. Moreover, the results for the EC50 in the assay on Herpesviridae sp., in the assay on HeLa and in the assay with Vaccinia virus were 940 nM, 0.06 µg/mL (≈ 0.118 µM) and 730 nM, respectively. Further, in the assay on L1210 [2], the ILS at 200 mg/kg was 67%.
On to `CCCCCCC/C=C\C(=O)O[C@H]1[C@H](O)[C@H](n2ccc(N)nc2=O)O[C@@H]1CO.Cl`, for which the result with L1210 [1] was inactive. Besides, the figures for the EC50 in the assay on Herpesviridae sp., in the assay on HeLa and in the assay on Vaccinia virus were 230 nM, 0.06 µg/mL and 110 nM, respectively. Moreover, in the assay with L1210 [2], the ILS at 200 mg/kg is 22%.
For `CCCCCCCCCCCCCCCCCCCC(=O)OC[C@H]1O[C@@H](n2ccc(N)nc2=O)[C@@H](O)[C@@H]1OC(=O)CCCCCCCCCCCCCCCCCCC`, the result in the assay on L1210 [1] and in the assay with L1210 [5] was inactive. For the same compound, the results for the EC50 in the assay with Herpesviridae sp., in the assay on HeLa and in the assay on Vaccinia virus were over 30000 nM, over 10 µg/mL and over 30000 nM, respectively. The ILS at 1000 mg/kg in the assay on L1210 [3] is over 205%. Moreover, the ILS at 100 mg/kg in the assay with L1210 [4] was found to be 87%. For the same compound, the ILS at 200 mg/kg in the assay on L1210 [2] was 39%.
As to `CCCCCCCCCCCCCCCC(=O)OC[C@H]1O[C@@H](n2ccc(N)nc2=O)[C@@H](O)[C@@H]1OC(=O)CCCCCCCCCCCCCCC`, the EC50 in the assay on Herpesviridae sp. was over 30000 nM; with HeLa it was over 10 µg/mL; with Vaccinia virus, 30000 nM. Besides, the ILS at 1000 mg/kg in the assay on L1210 [3] was over 237%. The ILS at 200 mg/kg with L1210 [2] was over 255%.
On to `CCCCCCCCC(=O)O[C@H]1[C@H](O)[C@H](n2ccc(N)nc2=O)O[C@@H]1CO`, for which, in the assay on L1210 [1], the result was inactive. The EC50 was 300 nM with Herpesviridae sp., 0.05 µg/mL (≈ 0.13 µM) in the assay on HeLa and 100 nM in the assay on Vaccinia virus. The ILS at 1000 mg/kg in the assay with L1210 [3] is over 142%. Besides, the ILS at 500 mg/kg in the assay with L1210 [6] is over 189%. In the assay with L1210 [2], the ILS at 200 mg/kg worked out at 59%.
With `CCCCCCCCCCCCCCCCCC(=O)OC[C@H]1O[C@@H](n2ccc(N)nc2=O)[C@@H](O)[C@@H]1OC(=O)CCCCCCCCCCCCCCCCC`, the outcome in the assay on L1210 [1] was inactive. Moreover, the figures for the EC50 with Herpesviridae sp., with HeLa and in the assay with Vaccinia virus were over 30000 nM, 10 µg/mL (≈ 12.9 µM) and over 30000 nM, respectively. The ILS at 1000 mg/kg with L1210 [3] was over 328%. Moreover, the ILS at 200 mg/kg in the assay on L1210 [2] was determined as 124%.
For the compound `CCCCCCCCCCCCCC(=O)OC[C@H]1O[C@@H](n2ccc(N)nc2=O)[C@@H](O)[C@@H]1OC(=O)CCCCCCCCCCCCC`, in the assay with L1210 [1], the result was Active. Moreover, the EC50 in the assay on Herpesviridae sp. was 10000 nM; in the assay on HeLa, 1.4 µg/mL (≈ 2.11 µM); with Vaccinia virus it was 5700 nM. Further, the ILS at 1000 mg/kg with L1210 [3] is -12%. Further, in the assay on L1210 [4], the ILS at 100 mg/kg was over 255%. Besides, the ILS at 500 mg/kg with L1210 [6] was over 105%. Moreover, the result in the assay on L1210 [7] was inactive. In the assay on L1210 [2], the ILS at 200 mg/kg is over 240%.
For the compound `CCCCCCCCCCCCCCCCCC(=O)O[C@H]1[C@H](O)[C@H](n2ccc(N)nc2=O)O[C@@H]1CO`, the EC50 is 700 nM with Herpesviridae sp., 0.13 µg/mL (≈ 0.255 µM) in the assay with HeLa and 380 nM in the assay with Vaccinia virus. Further, the ILS at 1000 mg/kg in the assay with L1210 [3] was -23%. Further, the ILS at 100 mg/kg in the assay on L1210 [4] is over 219%. Also, the result with L1210 [5] was Active. In addition, the result in the assay on L1210 [7] was inactive. Also, the ILS at 200 mg/kg with L1210 [2] was over 228%.
In the case of `CCCCCCCC/C=C\CCCCCCCCCCCC(=O)OC[C@H]1O[C@@H](n2ccc(N)nc2=O)[C@@H](O)[C@@H]1OC(=O)CCCCCCCCCCC/C=C\CCCCCCCC`, the outcome with L1210 [1] and in the assay on L1210 [5] was inactive. Further, the EC50 in the assay with Herpesviridae sp. was over 30000 nM; in the assay on HeLa it was over 10 µg/mL; in the assay on Vaccinia virus, over 30000 nM. For the same compound, in the assay with L1210 [4], the ILS at 100 mg/kg was 58%. Moreover, the ILS at 200 mg/kg in the assay on L1210 [2] was 86%.
As to `CCCCCCCCCCC(=O)O[C@H]1[C@H](O)[C@H](n2ccc(N)nc2=O)O[C@@H]1CO`, the EC50 in the assay with Herpesviridae sp. was found to be 120 nM; in the assay on HeLa it was 0.04 µg/mL (≈ 0.0972 µM); in the assay with Vaccinia virus, 100 nM. The ILS at 100 mg/kg with L1210 [4] was over 127%. In addition, the ILS at 500 mg/kg in the assay with L1210 [6] was over 99%. The ILS at 200 mg/kg with L1210 [2] was over 125%.
As to `Cl.Nc1ccn([C@@H]2O[C@H](CO)[C@@H](OC(=O)Cc3ccccc3)[C@@H]2O)c(=O)n1`, in the assay on L1210 [1], the result was inactive. The EC50 in the assay with Herpesviridae sp. came out at 1500 nM; with HeLa, 0.11 µg/mL; in the assay on Vaccinia virus, 460 nM. For the same compound, the ILS at 200 mg/kg in the assay with L1210 [2] is 8%.
